Experiments:
[1] = Cytotoxicity against african green monkey BGM cells after 24 hrs by MTT assay; type: cell-based; conditions: chlorocebus aethiops, read-out: MLD50
In short: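 MTT (3 mg/mL) was added, the supernatant was removed after 3 h, and the dye was dissolved in DMSO. Read at 570 nm. MLD50 (minimal lethal dose for 50% of cells) taken from non-linear regression dose–response curves.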

Plasmodium falciparum [2] = test: Antimalarial activity against chloroquine/sulfadoxine-resistant Plasmodium falciparum W2 infected in human A+ erythrocytes assessed as reduction in parasite growth after 72 hrs by HRP2 detection based ELISA; type: functional, organism-based; conditions: W2, 72 h
In short: (§1)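 P. falciparum W2 cultured in human A+ erythrocytes in RPMI 1640 with human serum, sorbitol-synchronized to rings. Parasitemia 0.05%, hematocrit 1.5%. […] Three freeze-thaw cycles, then HRPII sandwich ELISA read at 450 nm. IC50 from non-linear regression dose–response curves, three separate experiments (±SD).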

[3] = Selectivity index, ratio of MLD50 for african green monkey BGM cells to IC50 for chloroquine/sulfadoxine-resistant Plasmodium falciparum W2; type: toxicity, cell-based; conditions: read-out: Selectivity Index
In short: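 Selectivity index calculated from the BGM MLD50 (24 h MTT, 570 nm, non-linear regression) and the W2 IC50 (72 h HRPII ELISA in A+ erythrocytes).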

Plasmodium falciparum [4] = test: Antimalarial activity against chloroquine-resistant Plasmodium falciparum W2; type: functional, organism-based; in short: as §1
Plasmodium falciparum [5] = test: Antimalarial activity against chloroquine-resistant and mefloquine-sensitive Plasmodium falciparum W2 infected in human A+ erythrocytes after 72 hrs by HRP2 detection based ELISA; type: functional, organism-based; conditions: W2, 72 h; in short: as §1

Compound | CC50 at 24 h [1] [µM] | IC50 (Plasmodium falciparum [2]) [µM] | selectivity ratio [3] | IC50 (Plasmodium falciparum [4]) [nM] | IC50 (Plasmodium falciparum [5]) [nM]
COc1ccc(S(=O)(=O)NCCCCNc2c(C#N)cnc3c2cnn3-c2ccccc2)cc1 | 498 | 5 | 99.6 | – | –
N#Cc1cnc2c(cnn2-c2ccccc2)c1NCCCCN | 503 | 5 | 101 | – | –
CCOC(=O)c1cnc2c(cnn2-c2ccccc2)c1NCCCCNS(=O)(=O)c1ccccc1 | 822 | 6.52 | 126 | – | –
N#Cc1cnc2c(cnn2-c2ccccc2)c1NCCCCNS(=O)(=O)c1ccccc1 | 248 | 4.2 | 59 | – | –
CCOC(=O)c1cnc2c(cnn2-c2ccccc2)c1NCCCCNS(=O)(=O)c1ccc(OC)cc1 | 995 | 9.3 | 107 | – | –
O=Cc1cn(-c2ccnc3cc(Cl)ccc23)nn1 | – | – | – | 1400 | –
CCOC(=O)c1cnc2c(cnn2-c2ccccc2)c1NCCCCNS(=O)(=O)c1ccc(Cl)cc1 | > 1000 | 3.6 | > 278 | – | –
Cc1ccc(S(=O)(=O)NCCCCNc2c(C#N)cnc3c2cnn3-c2ccccc2)cc1 | 682 | 3.6 | 189 | – | –
N#Cc1cnc2c(cnn2-c2ccccc2)c1NCCCCNS(=O)(=O)c1ccc(Cl)cc1 | 418 | 7.5 | 55.7 | – | –
N#Cc1cnc2c(cnn2-c2ccccc2)c1NCCCCNS(=O)(=O)c1ccc(F)cc1 | 508 | 9.3 | 54.6 | – | –
CCOC(=O)c1cnc2c(cnn2-c2ccccc2)c1NCCCCNS(=O)(=O)c1ccc(F)cc1 | 993 | 4.12 | 241 | – | –
CCOC(=O)c1cnc2c(cnn2-c2ccccc2)c1NCCCCNS(=O)(=O)c1ccc(C)cc1 | 596 | 3.46 | 172 | – | –
Cc1cc(Nc2ccc3ccccc3c2)n2nc(C(F)(F)F)nc2n1 | – | – | – | – | 23
COc1ncnc(NS(=O)(=O)c2ccc(N)cc2)c1OC [SULFADOXINE] | 310 | 15 | 20.7 | – | –

From ChEMBL document CHEMBL3826907, “Design, synthesis and anti-P. falciparum activity of pyrazolopyridine-sulfonamide derivatives” (Bioorg Med Chem, 2016)
